For 95 compounds, cytotoxicity results are on record in ChEMBL document CHEMBL4513216, “Probing the Open Global Health Chemical Diversity Library for Multistage-Active Starting Points for Next-Generation Antimalarials” (ACS Infect Dis, 2020).

The series in a line: Toxicity liver stage against HepG2, at 10uM. In kind it is cell-based. Further details: test concentration 10 uM, cell line HepG2-A16-CD81EGFP. The note with it: human, HepG2-A16-CD81EGFP cells; read-out: INHIBITION
An outline of the steps:
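Uninfected HepG2-A16-CD81EGFP cells, 3 × 10^3 per well, 1536-well, plated on prespotted compound at 10 μM final, parasite-free screening media added to match infected plates; puromycin 10 μM positive, DMSO 0.5% negative; run in parallel with 48 h PbLuc assay at 37 °C, 5% CO2; viability by CellTiter-Glo luminescence, normalized to controls.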
Take `C1CCC(OCCN2CCN(CCOC3CCCCC3)CC2)CC1`: the cytotoxicity at 10 µM was -0.434%.

In the case of `Cc1ccc(CNC[C@H]2Cn3cc(-c4ccccc4)nc3CO2)cc1`, the cytotoxicity at 10 µM is -9.43%.

As to `Cn1cnnc1S(=O)(=O)C1CCN(S(=O)(=O)c2ccc(Cl)s2)CC1`, the cytotoxicity at 10 µM was -4.72%.

As for `CC(C)N(C)Cc1nnc2n1CCCN(C(=O)C1CCCO1)C2` (stereo not given), the cytotoxicity at 10 µM is 19%.

As to `CC(=O)NCc1noc2c1CN(Cc1cnn(C)c1)CC2`, the cytotoxicity at 10 µM was -1.71%.

For the compound `Cc1cc(C)cc(CN2C[C@@H]3OCCN(S(=O)(=O)N(C)C)[C@@H]3C2)c1`, the cytotoxicity at 10 µM is 8.28%.

With `O=C(NC1CC1)N1CCc2ccc(=O)n(Cc3ccncc3)c2CC1`, the cytotoxicity at 10 µM is -0.972%.

As for `CCC(CC)C(=O)N1CCN(C)c2ncccc2C1`, the cytotoxicity at 10 µM was -3%.

`COC(=O)c1c(Cl)c(C2CC2)nc2onc(C)c12`: the cytotoxicity at 10 µM came to 10.1%.

Regarding `c1cc(NC2CC3(CCN(Cc4cscn4)C3)C2)ncn1` (stereo not given), the cytotoxicity at 10 µM is -2.28%.

As to `COc1cc([C@@H]2N[C@H](c3nccs3)Cc3ccsc32)cc(OC)c1OC`, the cytotoxicity at 10 µM was 8.71%.

In the case of `Cc1csc2c(C3CCN(CCCOc4ccccc4)CC3)nc(C)n12`, the cytotoxicity at 10 µM is 1.63%.

Take `CNC(=O)C1CN(C(C)C)CCN1c1ncccn1` (stereo not given): the cytotoxicity at 10 µM stood at 1.22%.

Consider `Cc1ncc(CN2CCc3c(nc4cc(C5CC5)nn4c3O)C2)n1C`, for which the cytotoxicity at 10 µM was found to be 6.62%.

As for `c1ncc(CN2CC(Cc3nccc4cc[nH]c34)C2)cn1`, the cytotoxicity at 10 µM was -1.06%.

Regarding `CC(C)CNC(=O)C1(Cc2ccccc2-c2ccccc2)CCNC1` (stereo not given), the cytotoxicity at 10 µM was -17.8%.

As to `Cn1ccnc1C(=O)N1CCOC(Cc2ccc(Cl)cc2)C1` (stereo not given), the cytotoxicity at 10 µM was found to be 9.23%.

Regarding `Cn1nc(C2CCN(C(=O)c3cccs3)CC2)c2cccnc21`, the cytotoxicity at 10 µM was -8.72%.

As to `Cc1cc(-c2cnc(N3CCSCC3)nc2-c2ccc(C)s2)on1`, the cytotoxicity at 10 µM was -2.5%.

As for `O=C(c1cnco1)N1C[C@@H]2CC[C@H](Oc3cccc(F)c3)[C@@H]2C1`, the cytotoxicity at 10 µM is -6.18%.

Turning to `N#Cc1ccccc1OCCN1CCCCC1C(=O)N1CCOCC1` (stereo not given), the cytotoxicity at 10 µM is -45.6%.

In the case of `CCCN1CCC(N(C)C(=O)c2cc(C)nc3cc(F)ccc23)CC1`, the cytotoxicity at 10 µM worked out at 0.906%.

Take `Cc1ccc(CCCC(=O)N2CCC(=O)Nc3cccnc32)s1`: the cytotoxicity at 10 µM was -60.7%.

`Cc1ncsc1CCN(C)Cc1ccc(Br)o1`: the cytotoxicity at 10 µM is -43%.

Turning to `COCC(C)NC(=O)CN1CCC2(CC1)OCCO2` (stereo not given), the cytotoxicity at 10 µM was determined as 7.3%.

Turning to `Cc1noc(C)c1CCC(=O)N1CCCCC1CNS(C)(=O)=O` (stereo not given), the cytotoxicity at 10 µM was 8.71%.

As to `CCOc1nnc(CN(C)C2CCCN(c3ccc(C)nn3)C2)s1` (stereo not given), the cytotoxicity at 10 µM came to 13.2%.

For `O=C(CCc1ccc(Cl)cc1)NC1CCN(c2cccc(F)c2)CC1`, the cytotoxicity at 10 µM was -5.99%.

With `CC(C)OCCCNC(=O)c1cccnc1N1CCOCC1`, the cytotoxicity at 10 µM came out at 10.5%.

As to `CCN(C(c1cccnc1)c1cc(C)cc(C)c1)S(C)(=O)=O` (stereo not given), the cytotoxicity at 10 µM is 2.88%.

As to `COc1ccc2cc(CN(C)C(C)c3nc(C4CC4)no3)ccc2c1` (stereo not given), the cytotoxicity at 10 µM came out at 3.18%.

On to `CN(CC(=O)NCC(F)(F)F)Cc1nc2c(s1)CCCC2`, for which the cytotoxicity at 10 µM amounted to 19%.

For the compound `CN1CCC(NC(=O)Cc2csc(C(C)(C)C)n2)CC1`, the cytotoxicity at 10 µM is -2.37%.

On to `Cc1ccc(CNC(=O)c2c[nH]nc2NC(=O)C2CCC2)cc1`, for which the cytotoxicity at 10 µM came to 2.05%.

Take `O=C(O)c1cccn1-c1ccc2c(c1)OCCO2`: the cytotoxicity at 10 µM was -7.48%.

As for `CN(CC1CC1)S(=O)(=O)c1ccc(C(F)(F)F)cc1C#N`, the cytotoxicity at 10 µM was determined as 2.95%.

With `CN1CCN(c2ncc(CNCCCc3cccc(F)c3)cn2)CC1`, the cytotoxicity at 10 µM is -13.2%.

Regarding `CCOc1ccc(Cl)cc1NC(=O)N1CCC(n2cncn2)CC1`, the cytotoxicity at 10 µM is 4.93%.

Regarding `CC(C)c1nc(CNC2CCN(C(=O)OC(C)(C)C)CC2)cs1`, the cytotoxicity at 10 µM was -1.72%.

As for `CC(=O)N1CCC(NC(=O)NCc2ncc(-c3ccccc3)o2)CC1`, the cytotoxicity at 10 µM is -44.7%.

In the case of `Nc1cc2c(nn1)CCN(C(=O)c1csc(-c3ccccc3)n1)C2`, the cytotoxicity at 10 µM was -12.4%.

Consider `O=C(C(CNCc1ccsc1)c1ccccc1)N1CCOCC1` (stereo not given), for which the cytotoxicity at 10 µM is -7.32%.

On to `Cc1cc(C)nc(N2CCN(C(=O)c3cc(Cl)c[nH]3)CC2)n1`, for which the cytotoxicity at 10 µM was -4%.

Consider `CCN(CC)c1ccc(NS(=O)(=O)c2cncc(F)c2)cn1`, for which the cytotoxicity at 10 µM was -8.37%.

As for `OCCNc1cc(-c2ccccc2)ncn1`, the cytotoxicity at 10 µM is -7.94%.

As to `OCCNc1cc(-c2ccncc2)ncn1`, the cytotoxicity at 10 µM is -7.88%.

`O=S(=O)(NCc1ccccc1)Nc1cccc(Cn2cncn2)c1`: the cytotoxicity at 10 µM was found to be 5.91%.

With `CCc1cc(NC(CCO)c2ccc(OC)cc2)n2nccc2n1` (stereo not given), the cytotoxicity at 10 µM was -30.4%.

`Cc1ncsc1-c1nc(Cc2cccs2)nn1C1CCN(C)CC1`: the cytotoxicity at 10 µM was -4.51%.

For `CCOC(=O)N1CCN(c2nc(C)ncc2CC)CC1`, the cytotoxicity at 10 µM was -61.2%.

On to `Cc1nnsc1C(=O)N1CCN(C(=O)C2CCC2)[C@@H]2CS(=O)(=O)C[C@@H]21`, for which the cytotoxicity at 10 µM is -2%.

Consider `Cc1ccc(C)c2c(C)c(C(=O)NCCCn3ccnn3)[nH]c12`, for which the cytotoxicity at 10 µM was -0.84%.

Turning to `Cc1ccc(N2CCCC(c3[nH]ncc3Cc3ccccc3)C2)nn1` (stereo not given), the cytotoxicity at 10 µM was 10.4%.

For `Cn1ccnc1CN1CCN(Cc2ccccc2)[C@@H]2CS(=O)(=O)C[C@@H]21`, the cytotoxicity at 10 µM is -3.41%.

Take `Cc1ccc([C@@H]2CN(C(=O)c3ccsc3)C[C@H]2NC(=O)C2CC2)cc1`: the cytotoxicity at 10 µM was 2.93%.

For `O=C(O)c1cc(C2=CCCCC2)cc(S(=O)(=O)NCc2ccccn2)c1`, the cytotoxicity at 10 µM is -46.6%.

In the case of `CCN(C)Cc1n[nH]c(=O)n1-c1ccc(C)c(C)c1`, the cytotoxicity at 10 µM is 6.27%.

With `CCC(CO)N(Cc1ccccn1)Cc1ccc(-c2ccn[nH]2)s1` (stereo not given), the cytotoxicity at 10 µM turned out to be 2.66%.

Take `CC(C)C(C)N(Cc1cnc2ccccc2n1)Cc1ccco1` (stereo not given): the cytotoxicity at 10 µM was determined as 14.7%.

`CCc1cnc(C)nc1N1CCC(Cc2cccc(C(=O)O)c2)C1` (stereo not given): the cytotoxicity at 10 µM came to 2.42%.

Consider `CCCc1nc(C)cc(N2CCNC(C(=O)NC3CC3)C2)n1` (stereo not given), for which the cytotoxicity at 10 µM is -56.5%.

Take `CCc1[nH]c2c(CNc3cncc(C(=O)N(C)C)n3)cc(F)cc2c1C`: the cytotoxicity at 10 µM stood at 3.86%.

On to `COc1ccc(F)c(CN2CCCC3(CCN(S(C)(=O)=O)C3)C2)c1` (stereo not given), for which the cytotoxicity at 10 µM was -2.93%.

Take `COc1cccc(N2CCC(N3C[C@@H](NC(C)=O)[C@H](C(C)C)C3)CC2)c1`: the cytotoxicity at 10 µM was -9.98%.

As to `N[C@H]1CN(Cc2cnc(N3CCCC3)nc2)C[C@@H]1C1CC1`, the cytotoxicity at 10 µM was -45.5%.

Take `Cc1ccc(C(=O)Nc2ccc(OC3CCN(C)CC3)cc2)c(C)c1`: the cytotoxicity at 10 µM came to 7.48%.

On to `COc1nccnc1N1CCN(Cc2ccc3c(c2)OCO3)C(=O)C1`, for which the cytotoxicity at 10 µM was -1.65%.

With `O=C(O)C(c1ccc2c(c1)OCCO2)N1CCCC1` (stereo not given), the cytotoxicity at 10 µM is -5.38%.

As for `CC(C)N(C)C(=O)CN1CCCC(c2ccc(C(=O)O)cc2)C1` (stereo not given), the cytotoxicity at 10 µM is -7.74%.

For the compound `O=C1CC2(CCN(CC3CCOC3)CC2)CN1Cc1cc(F)cc(F)c1` (stereo not given), the cytotoxicity at 10 µM was -18.9%.

`CN(c1ccc(C(=O)NCCCN2CCOCC2)c(Cl)c1)S(C)(=O)=O`: the cytotoxicity at 10 µM is -11.2%.

Consider `O=C(O)c1cc(-c2cccs2)nc2c(Cl)cnn12`, for which the cytotoxicity at 10 µM is -8.33%.

Consider `Cc1nc(CN(C)C2CCCN(c3cccnn3)C2)nc2ccccc12` (stereo not given), for which the cytotoxicity at 10 µM is -0.164%.

`Cn1ncc2c(=O)[nH]c(CN(Cc3ccco3)C3CC3)nc21`: the cytotoxicity at 10 µM is -9.8%.

For `Cc1ccc(NC2CCN(C(=O)c3ccc(F)c(C)c3)CC2)nn1`, the cytotoxicity at 10 µM was 2.37%.

`Cc1nccn1C1CCCN(C(=O)c2ccc3c(c2)OCCCO3)C1` (stereo not given): the cytotoxicity at 10 µM was -12.9%.

`CCn1c(CN2CCN(CCOC)CC2)nc2c(F)cccc21`: the cytotoxicity at 10 µM is -9.86%.

On to `Cc1nc(C)n(CC2CCCN2Cc2nc(-c3ccsc3)no2)n1` (stereo not given), for which the cytotoxicity at 10 µM is -9.8%.

Consider `CC(C(=O)NCc1ccc(-n2cncn2)nc1)S(C)(=O)=O` (stereo not given), for which the cytotoxicity at 10 µM came to 7.41%.

On to `Cc1ccc(CN(C)Cc2nc3c(cnn3C)c(=O)[nH]2)c(C)c1`, for which the cytotoxicity at 10 µM was found to be 0.403%.

In the case of `O=C(c1cccn1Cc1cccs1)N1CCN(C(=O)C2CC2)CC1`, the cytotoxicity at 10 µM was -6.59%.

As for `N#CCCN(C(=O)CN1CCCC1c1ccsc1)c1ccccc1F` (stereo not given), the cytotoxicity at 10 µM was -5.8%.

As to `CSc1ncccc1C(=O)NCc1ccc(CS(=O)(=O)NC(C)C)cc1`, the cytotoxicity at 10 µM was determined as 4.4%.

On to `Cc1cc(C)n(C2CCCN(C(=O)CCCNc3ncccn3)C2)n1` (stereo not given), for which the cytotoxicity at 10 µM stood at 5.15%.

Regarding `Cc1ccc(NC2CCN(C(=O)Cc3cccc(F)c3)CC2)nn1`, the cytotoxicity at 10 µM was -5.23%.

`CSCC[C@H](N)c1nnc(SCC(=O)Nc2ccc(Br)cc2)o1`: the cytotoxicity at 10 µM was -2.15%.

For `Cc1ncc(CN2Cc3ccccc3OC3(CCC(CO)CC3)C2)cn1` (stereo not given), the cytotoxicity at 10 µM was found to be 0.179%.

With `COc1cccc(CN2CCC3(CCN(c4ncc(F)cn4)CC3)C2)c1`, the cytotoxicity at 10 µM is -0.664%.

Consider `COCCN1CCC2(COCCN(Cc3ccc4c(c3)OCO4)C2)C1` (stereo not given), for which the cytotoxicity at 10 µM is -0.234%.

In the case of `CCN(CC)c1ccc2ccc(C(=O)N(CCOC)CCOC)cn12`, the cytotoxicity at 10 µM is 1.15%.

Turning to `O=C(NCC1CC1)[C@@H]1CCO[C@@H]2CCN(CCc3ccccc3)C[C@H]21`, the cytotoxicity at 10 µM came to 1.14%.

For the compound `Cc1ccc(NC2COC3(CCN(CC(C)C)CC3)C2)nn1` (stereo not given), the cytotoxicity at 10 µM is -1%.

With `Cc1ccc(CN2C[C@@H]3CCCO[C@@H]3[C@H](NS(C)(=O)=O)C2)o1`, the cytotoxicity at 10 µM is 5.16%.

Turning to `CN(C)CC(=O)N1CCC2(CC1)CN(c1ccsc1)C(=O)CO2`, the cytotoxicity at 10 µM is 10.1%.

Consider `O=C(NCCN1CCOCC1)c1ccn(-c2ccc3ccccn23)n1`, for which the cytotoxicity at 10 µM was -0.735%.
